ChEMBL document CHEMBL1153798, “Substituted tetrahydroquinolines as potent allosteric inhibitors of reverse transcriptase and its key mutants” (Bioorg Med Chem Lett, 2009)
pIC50: −log10 of the molar value.

Tests used:
[1] = test system: Human immunodeficiency virus 1; test: Antiviral activity against HIV1 3B infected human MT4 cells assessed as drug level required for 95% inhibition in the presence of 50% normal human serum; format: functional
How it was run: (§1)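 Spread assay: MT-4 human T-lymphoid cells in RPMI 1640 with either 10% FBS or 50% NHS; CIC95 taken as the concentration blocking >95% of virus spread. Wild-type virus H9IIIB or R8 as stated per line. Geometric mean of at least two determinations, individual values within 25% of the mean.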

[2] = test system: Human immunodeficiency virus 1; test: Antiviral activity against HIV1 3B infected human MT4 cells assessed as drug level required for 95% inhibition in the presence of 10% fetal bovine serum; format: functional; how it was run: as §1
[3] = Inhibition of HIV1 reverse transcriptase K103 mutant

| Structure (SMILES) | ID95 [1] [nM] | ID95 [2] [nM] | pIC50 [3] | Activity [1] [µM] | Activity [2] [nM] |
| --- | --- | --- | --- | --- | --- |
| O=C(CSC(=O)N1CCCc2cc(Cl)cc(Cl)c21)Nc1ccccc1Cl | 406 | 125 | – | – | – |
| N#Cc1ccc(NC(=O)CSC(=O)N2CCCc3cc(Cl)cc(Cl)c32)c(Cl)c1 | 1250 | – | 7.85 | – | – |
| NS(=O)(=O)c1ccc(NC(=O)COC(=O)N2CCCc3cc(Cl)cc(Cl)c32)c(Cl)c1 | – | – | 7.68 | 2.5 | 187 |
| NS(=O)(=O)c1ccc(NC(=O)CCC(=O)N2CCCc3cc(Cl)cc(Cl)c32)c(Cl)c1 | – | – | – | 5 | 406 |
| Cc1cccc2c1N(C(=O)SCC(=O)Nc1ccc(S(N)(=O)=O)cc1Cl)CCC2 | 219 | 47 | 8.40 | – | – |
| NS(=O)(=O)c1ccc(NC(=O)CSC(=O)N2CCCc3cc(Cl)ccc32)c(Cl)c1 | 1250 | 141 | – | – | – |
| NS(=O)(=O)c1ccc(NC(=O)CNC(=O)N2CCCc3cc(Cl)cc(Cl)c32)c(Cl)c1 | – | – | – | >10 | 562 |
| Cc1cc(C)c(N(C)C(=O)SCC(=O)Nc2ccc(S(N)(=O)=O)cc2Cl)c(C)c1 | – | – | 8.05 | – | – |
